For one assay, the system named is H3N2 subtype. Description: Antiviral activity against Influenza A virus (A/Aichi/2/1968(H3N2)) infected in MDCK cells after 48 hrs by plaque assay. The class given is functional, organism-based. The procedure, abridged: (§1)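 N-stearoyl peptides were serially diluted in PBS from a 2 mM stock and mixed with 50-200 pfu virus for 30 min at room temperature. The mixture was put on MDCK monolayers for 30 min at 37 °C under 5% CO2, then washed off. After 2 days, plaques were stained with crystal violet and counted. Inhibition was 100(1 - N/N0), n = 3, plotted against concentration.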

A further assay concerns Influenza A virus. Description: Antiviral activity against Influenza A virus (A/Puerto Rico/8/34(H1N1)) infected in MDCK cells after 48 hrs by plaque assay. It counts as functional, organism-based. The conditions noted are these: A/Puerto Rico/8/1934(H1N1). Summed up:
as §1

Where a SMILES comes first, the peptide text is derived from it. The star is where a group is joined. Stearoyl = CCCCCCCCCCCCCCCCCC(=O)*

For the compound `CCCCCCCCCCCCCCCCCC(=O)N[C@@H](C)C(=O)N[C@@H](CCCNC(=N)N)C(=O)N[C@@H](CC(C)C)C(=O)N1CCC[C@H]1C(=O)N[C@@H](CCCNC(=N)N)C(N)=O` (Stearoyl-ARLPR-NH2), the values for the IC50 in the assay with H3N2 subtype and in the assay on Influenza A virus were 1.9 µM and 1.6 µM, respectively.

Consider `CCCCCCCCCCCCCCCCCC(=O)N[C@@H](C)C(=O)N[C@@H](CCCNC(=N)N)C(=O)N[C@@H](CC(C)C)C(=O)N1CCC[C@H]1C(=O)N[C@@H](CCCNC(=N)N)C(=O)N[C@@H](CC(N)=O)C(=O)N[C@@H](CCSC)C(=O)N[C@H](C(=O)N[C@@H](Cc1cnc[nH]1)C(=O)N[C@@H](Cc1cnc[nH]1)C(=O)N[C@@H](CCCCN)C(=O)N[C@H](C(=O)N[C@@H](C)C(=O)N[C@@H](CCC(N)=O)C(=O)N1CCC[C@H]1C(N)=O)[C@@H](C)O)C(C)C` (Stearoyl-ARLPRNMVHHKTAQP-NH2), for which the IC50 (as a rule, the concentration that gives 50% inhibition) in the assay on H3N2 subtype was 6.2 µM; in the assay on Influenza A virus it was 15 µM.

Turning to `CCCCCCCCCCCCCCCCCC(=O)N[C@@H](C)C(=O)N[C@@H](CCCNC(=N)N)C(=O)N[C@@H](CC(C)C)C(=O)N1CCC[C@H]1C(=O)N[C@@H](CCCNC(=N)N)C(=O)N[C@@H](CO)C(=O)N[C@@H](CCSC)C(=O)N[C@H](C(=O)N[C@@H](Cc1cnc[nH]1)C(=O)N[C@@H](Cc1cnc[nH]1)C(=O)N[C@@H](CCCCN)C(=O)N1CCC[C@H]1C(=O)N[C@@H](C)C(=O)N[C@@H](CCC(N)=O)C(=O)N1CCC[C@H]1C(N)=O)C(C)C` (Stearoyl-ARLPRSMVHHKPAQP-NH2), the IC50 was 8.9 µM with H3N2 subtype and 22 µM in the assay on Influenza A virus.

On to `CCCCCCCCCCCCCCCCCC(=O)N[C@@H](C)C(=O)N[C@@H](CCCNC(=N)N)C(=O)N[C@@H](CC(C)C)C(=O)N1CCC[C@H]1C(=O)N[C@@H](CCCNC(=N)N)C(=O)N[C@H](C(=O)N[C@@H](CC(C)C)C(=O)N[C@H](C(=O)N[C@@H](Cc1cnc[nH]1)C(=O)N1CCC[C@H]1C(=O)N[C@@H](CCCCN)C(=O)N[C@@H](Cc1cnc[nH]1)C(=O)N[C@@H](C)C(=O)N[C@@H](CCC(N)=O)C(=O)N[C@@H](C)C(N)=O)C(C)C)[C@@H](C)O` (Stearoyl-ARLPRTLVHPKHAQA-NH2), for which the IC50 in the assay on H3N2 subtype turned out to be 7.6 µM; with Influenza A virus, 13.5 µM.

On to `CCCCCCCCCCCCCCCCCC(=O)N[C@@H](C)C(=O)N[C@@H](CCCNC(=N)N)C(=O)N[C@@H](CC(C)C)C(=O)N1CCC[C@H]1C(=O)N[C@@H](CCCNC(=N)N)C(=O)N[C@H](C(=O)N[C@@H](CCSC)C(=O)N[C@H](C(N)=O)C(C)C)[C@@H](C)O` (Stearoyl-ARLPRTMV-NH2), for which the IC50 in the assay with H3N2 subtype was 3 µM; in the assay with Influenza A virus, 4.2 µM.

Take `CCCCCCCCCCCCCCCCCC(=O)N[C@@H](C)C(=O)N[C@@H](CCCNC(=N)N)C(=O)N[C@@H](CC(C)C)C(=O)N1CCC[C@H]1C(=O)N[C@@H](CCCNC(=N)N)C(=O)N[C@H](C(=O)N[C@@H](CCSC)C(=O)N[C@H](C(=O)N[C@@H](Cc1cnc[nH]1)C(=O)N1CCC[C@H]1C(=O)N[C@@H](CCCCN)C(=O)N1CCC[C@H]1C(=O)N[C@@H](C)C(=O)N[C@@H](CCC(N)=O)C(=O)N1CCC[C@H]1C(N)=O)C(C)C)[C@@H](C)O` (Stearoyl-ARLPRTMVHPKPAQP-NH2): the figures for the IC50 in the assay on H3N2 subtype and in the assay on Influenza A virus were 11 µM and 15 µM, respectively.

In turn, `CCCCCCCCCCCCCCCCCC(=O)N[C@@H](C)C(=O)N[C@@H](CCCNC(=N)N)C(=O)N[C@@H](CC(C)C)C(=O)N[C@@H](CO)C(=O)N1CCC[C@H]1C(=O)N[C@H](C(=O)N[C@@H](CCSC)C(=O)N[C@H](C(=O)N[C@@H](Cc1cnc[nH]1)C(=O)N1CCC[C@H]1C(=O)N[C@@H](CC(N)=O)C(=O)NCC(=O)N[C@@H](C)C(=O)N[C@@H](CCC(N)=O)C(=O)N1CCC[C@H]1C(N)=O)C(C)C)[C@@H](C)O` (Stearoyl-ARLSPTMVHPNGAQP-NH2) returned an IC50 in the assay on Influenza A virus above 1000 µM.
